Experimental data published in ChEMBL document CHEMBL1240472, “Hypervalent iodine(III) mediated synthesis of novel unsymmetrical 2,5-disubstituted 1,3,4-oxadiazoles as antibacterial and antifungal agents” (2010).
In brackets after ≈: the same amount, converted by molar mass.

Assays:
Escherichia coli [1] = assay: Antimicrobial activity against Escherichia coli MTCC 1652 by microdilution assay; type: functional; conditions: in the assay text read “macrodilution” for “microdilution”
How it was run: (§1)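 MIC determined in µg/ml by the macrodilution method, only for compounds active in the primary diffusion screen. Results are means of three replicates.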

Bacillus subtilis [2] = assay: Antimicrobial activity against Bacillus subtilis MTCC 121 […]; type: functional
Aspergillus flavus = assay: Antimicrobial activity against Aspergillus flavus assessed as inhibition of mycelial growth by poisoned food method; type: functional
Staphylococcus aureus [3] = assay: Antimicrobial activity against Staphylococcus aureus MTCC 96 after by agar well diffusion method
Pseudomonas aeruginosa [4] = assay: Antimicrobial activity against Pseudomonas aeruginosa MTCC 741 after 24 hrs by […]; type: functional
How it was run: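 Agar well diffusion assay (8 mm wells). Inhibition zone diameter read in mm, with the well diameter included in the value. Results are means of three replicates.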

Staphylococcus aureus [5] = assay: Antimicrobial activity against Staphylococcus aureus MTCC 96 […]; type: functional
Escherichia coli [6] = assay: Antimicrobial activity against Escherichia coli MTCC 1652 by […]; type: functional
Aspergillus niger = assay: Antimicrobial activity against Aspergillus niger assessed as inhibition of mycelial growth by poisoned food method; type: functional
Bacillus subtilis [7] = assay: Antimicrobial activity against Bacillus subtilis MTCC 121 by agar well diffusion method
Pseudomonas aeruginosa [8] = assay: Antimicrobial activity against Pseudomonas aeruginosa MTCC 741 by microdilution assay; type: functional; conditions: in the assay text read “macrodilution” for “microdilution”; how it was run: as §1

Compound	MIC (Escherichia coli [1])	MIC (Bacillus subtilis [2])	inhibition (INH) (Aspergillus flavus)	inhibition zone (IZ) (Staphylococcus aureus [3])	inhibition zone (IZ) (Pseudomonas aeruginosa [4])	MIC (Staphylococcus aureus [5])	inhibition zone (IZ) (Escherichia coli [6])	inhibition (INH) (Aspergillus niger)	inhibition zone (IZ) (Bacillus subtilis [7])	MIC (Pseudomonas aeruginosa [8])
Fc1ccc(-c2nn(-c3ccccc3)cc2-c2nnc(-c3ccccc3)o2)cc1	> 128 µg/mL	32 µg/mL (≈ 83.7 µM)	50%	18.6 mm	14.3 mm	128 µg/mL (≈ 335 µM)	14.3 mm	66.6%	20.6 mm	> 128 µg/mL
O=[N+]([O-])c1ccc(-n2cc(-c3nnc(-c4ccccc4)o3)c(-c3ccc(F)cc3)n2)cc1	64 µg/mL (≈ 150 µM)	8 µg/mL (≈ 18.7 µM)	55.5%	21.3 mm	16.6 mm	32 µg/mL (≈ 74.9 µM)	20 mm	44.4%	24.3 mm	128 µg/mL (≈ 299 µM)
Clc1ccc(-c2nn(-c3ccccc3)cc2-c2nnc(-c3ccccc3)o2)cc1	> 128 µg/mL	64 µg/mL (≈ 160 µM)	44.4%	21.6 mm	13.6 mm	32 µg/mL (≈ 80.2 µM)	15.6 mm	55.5%	19.6 mm	> 128 µg/mL
O=[N+]([O-])c1ccc(-c2nn(-c3ccccc3)cc2-c2nnc(-c3ccccc3)o2)cc1	> 128 µg/mL	16 µg/mL (≈ 39.1 µM)	61.1%	23.3 mm	14.3 mm	8 µg/mL (≈ 19.5 µM)	15.6 mm	50%	21.6 mm	> 128 µg/mL
OC(Cn1cncn1)(Cn1cncn1)c1ccc(F)cc1F [FLUCONAZOLE]	–	–	77.7%	–	–	–	–	81.1%	–	–
O=C(O)c1cn(C2CC2)c2cc(N3CCNCC3)c(F)cc2c1=O [CIPROFLOXACIN]	5 µg/mL (≈ 15.1 µM)	5 µg/mL (≈ 15.1 µM)	–	26 mm	22 mm	5 µg/mL (≈ 15.1 µM)	–	–	24 mm	5 µg/mL (≈ 15.1 µM)
Cc1ccc(-c2nn(-c3ccccc3)cc2-c2nnc(-c3ccccc3)o2)cc1	> 128 µg/mL	16 µg/mL (≈ 42.3 µM)	61.1%	18.3 mm	13.6 mm	128 µg/mL (≈ 338 µM)	15.6 mm	66.6%	21.6 mm	> 128 µg/mL
O=[N+]([O-])c1ccc(-c2nn(-c3ccc([N+](=O)[O-])cc3)cc2-c2nnc(-c3ccccc3)o2)cc1	128 µg/mL (≈ 282 µM)	8 µg/mL (≈ 17.6 µM)	44.4%	22.6 mm	14.6 mm	16 µg/mL (≈ 35.2 µM)	18.3 mm	55.5%	23.6 mm	> 128 µg/mL
O=[N+]([O-])c1ccc(-n2cc(-c3nnc(-c4ccccc4)o3)c(-c3ccccc3)n2)cc1	128 µg/mL (≈ 313 µM)	8 µg/mL (≈ 19.5 µM)	66.6%	20.6 mm	15.3 mm	64 µg/mL (≈ 156 µM)	18.6 mm	66.6%	24.3 mm	> 128 µg/mL
COc1ccc(-c2nn(-c3ccc([N+](=O)[O-])cc3)cc2-c2nnc(-c3ccccc3)o2)cc1	64 µg/mL (≈ 146 µM)	8 µg/mL (≈ 18.2 µM)	50%	24.3 mm	18.6 mm	8 µg/mL (≈ 18.2 µM)	20.6 mm	55.5%	23.6 mm	64 µg/mL (≈ 146 µM)
c1ccc(-c2nnc(-c3cn(-c4ccccc4)nc3-c3ccccc3)o2)cc1	> 128 µg/mL	128 µg/mL (≈ 351 µM)	61.1%	20.3 mm	13.6 mm	64 µg/mL (≈ 176 µM)	14.3 mm	44.4%	18.6 mm	> 128 µg/mL
Brc1ccc(-c2nn(-c3ccccc3)cc2-c2nnc(-c3ccccc3)o2)cc1	128 µg/mL (≈ 289 µM)	128 µg/mL (≈ 289 µM)	55.5%	20 mm	14.6 mm	64 µg/mL (≈ 144 µM)	16.6 mm	61.1%	18.3 mm	> 128 µg/mL
COc1ccc(-c2nn(-c3ccccc3)cc2-c2nnc(-c3ccccc3)o2)cc1	128 µg/mL (≈ 325 µM)	32 µg/mL (≈ 81.1 µM)	66.6%	22.6 mm	14 mm	16 µg/mL (≈ 40.6 µM)	16.3 mm	44.4%	20.3 mm	> 128 µg/mL
